Assay outcomes: PubChem, Broad Institute
MLL AF4-AF9 inh = MLL-AF4/AF9 protein interaction inhibition; 350,000 compounds, 0.47% hits; AlphaScreen, biotin-AF4 peptide binding to FLAG-AF9; P42568; inhibition, % at 10 µM; AID 651704;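 active = every replicate reaching a set inhibition limit, whatever the replicate mean, cut at about 25% in these data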;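 note: 0% = plate neutral control median and 100% = total signal loss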
S100A4 inh HTS = inhibitors of human S100A4 binding to myosin IIA peptide; 360,000 compounds, 0.14% hits; P26447; inhibition, % at 10.7 µM; AID 652163; S100A4/TAMRA-MyoIIA peptide fluorescence polarization;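 active = mean inhibition of at least 70% across replicates, with every replicate also reaching that level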
Target sequence (P26447 whole entry, looked up): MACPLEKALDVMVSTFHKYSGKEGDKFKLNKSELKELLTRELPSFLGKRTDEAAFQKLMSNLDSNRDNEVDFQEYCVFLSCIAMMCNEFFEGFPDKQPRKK
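Test system – S100A4 monomer (human) · Compound – single-point compound testing · Schedule – 5 min incubation before reading · Probe or stimulus – TAMRA-labelled myosin IIA heavy-chain peptide probe, 5 nM · Benchmarks – neutral control DMSO, positive control TFP · Medium – Calcium-containing HEPES buffer, pH 7.2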
RAD52 inh = blocks human RAD52 DNA annealing; inhibition, % at 18.7 µM; 360,000 compounds, 0.46% hits; recombinant RAD52 DNA annealing, FRET fluorescence; P43351;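 active = every replicate showing at least 50% inhibition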
Target sequence (P43351 whole entry, looked up): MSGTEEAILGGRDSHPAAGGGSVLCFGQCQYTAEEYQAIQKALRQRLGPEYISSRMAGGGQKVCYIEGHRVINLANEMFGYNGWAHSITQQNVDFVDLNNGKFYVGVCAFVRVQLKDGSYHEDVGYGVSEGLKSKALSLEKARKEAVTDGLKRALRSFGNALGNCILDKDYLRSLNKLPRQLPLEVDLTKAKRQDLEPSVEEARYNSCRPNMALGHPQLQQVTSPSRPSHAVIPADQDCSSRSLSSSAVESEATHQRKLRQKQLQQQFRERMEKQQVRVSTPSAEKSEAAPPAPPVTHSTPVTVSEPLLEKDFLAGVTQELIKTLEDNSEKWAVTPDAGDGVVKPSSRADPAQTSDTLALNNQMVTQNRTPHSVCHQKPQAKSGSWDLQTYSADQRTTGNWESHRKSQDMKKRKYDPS
INS-1E GSIS act = GLuc luminescence reporter in INS-1E cells, primary screen for activators of glucose-dependent secretion of insulin. INS-1E GLuc reporter insulin secretion, 2-3 h. activation, % at 16.6 µM. 370,000 compounds, 0.61% hits;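 active = lowest replicate activation of at least 40%, so every replicate reaches that level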;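 note: 0% = median of neutral control wells and 100% = median of IBMX positive control wells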
ERAP1 inh = inhibitors of human ERAP1 aminopeptidase | Q9NZ08 | recombinant ERAP1, Leu-AMC fluorescence, 60 min | inhibition, % at 10.7 µM | 340,000 compounds, 0.15% hits | AID 652197;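 active = mean replicate inhibition of at least 30%, or all replicates individually reaching that 30% level; inactive = mean below 30% and not every replicate reaching it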;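 note: 0% = neutral control wells and 100% = L-leucinethiol positive control wells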
The depositor's hits bear a star; i = inactive; nt = no result shown; ! = a repeat was not active. Hits are enriched below; roughly 1.5% of the tested compounds scored in any of these assays.

SMILES	MLL AF4-AF9 inh	S100A4 inh HTS	RAD52 inh	INS-1E GSIS act	ERAP1 inh
COc1ccc(C2CC(c3ccc4ccccc4c3)=NN2C(=O)CNC2CCCCC2)cc1 (stereo not given)	28*	1	19	7	2
CN1C(=O)c2cc(NC(=O)C3CC3)ccc2OC[C@H]2O[C@@H](CC(=O)NCc3cccc(F)c3)CC[C@@H]21	nt	nt	nt	-6	nt
C[C@@H]1C(=O)N[C@@H](c2cccc(Cl)c2)CC=CC[C@H](C)Oc2ccccc2C(=O)N1C (mixture of isomers)	nt	nt	nt	4	nt
COCCN(C(=O)COC(=O)CNC(=O)c1cccs1)c1c(N)n(Cc2ccccc2)c(=O)[nH]c1=O	-2	-2	-4	10	35*
O=C(C1CC1)N1C[C@@H]2N[C@H](C1)C2c1ccc(-c2ccccc2F)cc1 (stereo not given in full)	-14	-2	25	9	-5
Cc1ccccc1C(=O)Nc1nnc(-c2ccc(C(C)(C)C)cc2)s1	nt	nt	nt	137*	nt
COC(=O)C1=C(C)N(Cc2cccc(C(F)(F)F)c2)C(=NCc2ccc3c(c2)OCO3)NC1c1ccccc1 (stereo not given)	17	-17	8	nt	-3
Cc1ncc(CSc2nccc(=O)[nH]2)c(CO)c1O	-1	-6	-4	81*	-4
CC[n+]1c(/C=C/c2c[nH]c3ccccc23)ccc2cc(C)ccc21	26*	129*	i	-79	14
CNC[C@@H]1Oc2ncc(-c3ccccc3C)cc2C(=O)N([C@H](C)CO)C[C@H]1C	3	-14	2	-1	3
C[C@@H]1CN([C@@H](C)CO)S(=O)(=O)c2ccc(-c3cccc(C#N)c3)cc2O[C@@H]1CN(C)C(=O)c1ccc(F)cc1	-1	131*!	0	-11	1
O=C(Cc1ccccc1)Nc1cccc(N2C(=O)C=CC2=O)c1	5	-2	-16	59*	17
O=C(Nc1nnc(-c2ccccc2SCc2ccccc2F)s1)Nc1ccccc1F	nt	nt	nt	61*	nt
Cc1cc(Br)c2c(c1)C1(OCCO1)C(=O)N2	-1	-2	-12	41*	-1
C[C@H](CO)N1C[C@H](C)[C@@H](CN(C)C(=O)[C@H]2CCCN2C)OCc2ccccc2-c2c(n(C)c3ccccc23)C1=O	nt	nt	nt	3	nt
NC1=NC[C@H](c2ccccc2)N1CCCCC1CCCCC1	10	-4	48	285*	19
C[C@@H]1CN([C@H](C)CO)C(=O)Cc2cc(NC(=O)NC3CCCCC3)ccc2O[C@H]1CN(C)Cc1ccc(C(F)(F)F)cc1	-2	-2	-15	-2	-1
C=C1C(=O)[C@]23C[C@H]1CCC2[C@@]1(C)C(C[C@@H]3O)[C@](C)(C(=O)OC)CC[C@@H]1O (stereo not given in full)	0	0	-12	87*	3
COC(=O)C1=C(C)N(Cc2cccc(C(F)(F)F)c2)C(=NCc2ccccc2C(F)(F)F)NC1c1cccc(F)c1 (stereo not given)	nt	2	-58	166*	3
Cc1ccccc1-c1ccc([C@H]2[C@@H](CO)N3CCCCN(S(=O)(=O)Cc4ccccc4)C[C@H]23)cc1	2	0	69*	-2	0
CC(C)C[C@H](NC(=O)c1nc[nH]c1C(=O)NC1CCN(C(=O)OC(C)(C)C)CC1)C(=O)OCc1ccccc1	9	0	-18	1	0
O=C(C1CC1)N1CC(=O)N2[C@H](CO)[C@@H](c3ccc(C#Cc4cccc(F)c4)cc3)[C@@H]2C1	-3	5	3	-3	0
CC(=O)N(C)C[C@@H]1Oc2c(cccc2N(C)C)C(=O)N(C)C[C@@H]1C	nt	nt	nt	5	nt
CNC(=O)C[C@H]1CC[C@H]2[C@H](COc3ccc(NC(=O)c4ccc(C(F)(F)F)cc4)cc3C(=O)N2C)O1	nt	nt	nt	9	nt
CN(C)c1ccc(/C=N/NC(=O)c2ccccc2Cl)cc1	8	1	-5	52*	10
SMILES	MLL AF4-AF9 inh	S100A4 inh HTS	RAD52 inh	INS-1E GSIS act	ERAP1 inh
C[C@@H]1CN(C)C(=O)c2cc(N)ccc2O[C@@H]1CN(C)S(C)(=O)=O	nt	nt	nt	25	nt
COc1cc(/C=N/Nc2cc(C)nc(NS(=O)(=O)c3ccccc3)n2)ccc1O	-5	3	-17	26	0
COc1ccc(S(=O)(=O)N2[C@@H]3CNC[C@H]2C3c2ccc(-c3cccc(C)c3)cc2)cc1 (stereo not given in full)	-3	-10	65*!	15	2
CC1=C(C(=O)N2CCOCC2)CC(CC(=O)NCCCN(C)C)C(=O)N1CCCN1CCCC1=O (stereo not given)	0	13	-19	41*	2
COc1ccc(-c2cnc(N)nc2-c2ccc(OCc3ccccc3)cc2O)cc1	2	-18	-25	5	-2
CO[C@@H]1CN(C)C(=O)c2cc(NC(=O)c3ccccc3F)ccc2OC[C@H](C)N(CC2CC2)C[C@@H]1C	-1	0	6	-6	-7
Cc1cccc(Cn2cnc3c(nnn3Cc3ccc(Cl)cc3)c2=O)c1	nt	nt	nt	-1	nt
COc1ccc2c3c([nH]c2c1)[C@H](CO)N(Cc1cc(F)ccc1F)CC31CN(C)C1	2	-32	12	-8	40*
COc1ccc(C(=O)OCC(=O)NC(=O)NC2CCCC2)cc1OC	-1	-7	-6	56*	2
C[C@@H]1CCCCO[C@H](CN(C)CC2CC2)[C@H](C)CN([C@@H](C)CO)C(=O)c2cc(NC(=O)c3ccccc3)ccc2O1	6	7	52*	-7	-7
CCN(CC)c1ccc(Nc2cc3n(c(=O)n2)CCc2cc(OC)c(OC)cc2-3)cc1	6	15	-75	26	-1
CCCN(CCC)CCNC(=O)c1cc2c(-c3ccccc3F)nn(C)c2s1	4	-5	20	-1	2
COc1ccccc1NC(=O)N1CC[C@H]2[C@@H]1c1cc(C#Cc3ccc(F)cc3)ccc1N(C)[C@H]2CO	-5	27	74*	6	0
Cc1noc(C)c1NC(=O)N[C@H]1CC[C@@H](CC(=O)N2CCCCC2)O[C@@H]1CO	2	21	7	-10	-1
O=C(C1CCC1)N1C[C@@H]2[C@H](c3ccccc31)[C@H](CO)N2C(=O)Nc1cccc(F)c1	35*	0	-7	-3	-2
O=C(C[C@H]1CC[C@@H]2NC[C@@H](O)COC[C@H]2O1)NCCN1CCCCC1	nt	nt	nt	27	nt
CC(C)NC(=O)Nc1ccc2c(c1)C(=O)N([C@H](C)CO)C[C@H](C)[C@@H](CN(C)Cc1ccncc1)O2	-3	-1	0	12	0
O=C(C[C@@H]1C=C[C@@H](NC(=O)c2ccc3c(c2)OCO3)[C@H](CO)O1)NCc1ccc(Oc2ccccc2)cc1	-1	-4	-16	0	-10
COc1cc(OC)c2ccc(=O)oc2c1C(CCN1CCCC1)c1ccc(N(C)C)cc1 (stereo not given)	nt	nt	nt	18	nt
COc1ccc2c3c(n(C)c2c1)[C@H](CO)N(C)CC31CCN(S(=O)(=O)c2cn(C)cn2)CC1	nt	nt	nt	17	nt
C[C@H](CO)N1C[C@H](C)[C@H](CN(C)S(=O)(=O)c2cn(C)cn2)OCCCC[C@H](C)Oc2ccc(NC(=O)Nc3ccc(F)cc3)cc2C1=O	5	-1	-9	-9	2
COc1ccccc1CNC(=O)C[C@H]1CC[C@@H]2[C@H](COC[C@@H](O)CN2C(=O)Nc2ccc(F)cc2)O1	nt	nt	nt	-15	nt
COc1ccccc1N1CCN(Cc2nc(-c3ccc(F)cc3)oc2C)CC1	6	-6	-10	-14	-1
OC[C@@H]1CC[C@@H]2O[C@H](CCc3ccc(C#CCc4ccccc4)cc3)[C@@H](n3cc(-c4ccccc4)nn3)C[C@@H]2O1	nt	-41	9	nt	nt
